Key:
[1] = Binding affinity to wild type Plasmodium falciparum DHFR by competitive binding assay
[2] = Binding affinity to recombinant Plasmodium falciparum V1/S DHFR S108N, N51I, C59R, I164L mutant by competitive binding assay; parameters: species or system V1S
[3] = Selectivity ratio of Ki for human recombinant DHFR to Ki for wild type Plasmodium falciparum DHFR
Dihydrofolate reductase = target: T1, Dihydrofolate reductase (Homo sapiens, UniProt P00374); assay: Binding affinity to human recombinant DHFR expressed in Escherichia coli BL21(DE3) by competitive binding assay
T1 sequence (P00374 whole entry): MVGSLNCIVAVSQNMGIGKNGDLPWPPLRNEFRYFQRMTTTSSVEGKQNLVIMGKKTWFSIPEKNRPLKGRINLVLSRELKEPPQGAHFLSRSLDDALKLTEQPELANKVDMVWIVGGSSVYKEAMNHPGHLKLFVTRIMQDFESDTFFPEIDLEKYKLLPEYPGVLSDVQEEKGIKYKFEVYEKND

Plasmodium falciparum [4] = assay: Selectivity ratio of Ki for recombinant Plasmodium falciparum V1/S DHFR S108N, N51I, C59R, I164L mutant to Ki for wild type Plasmodium falciparum DHFR
Plasmodium falciparum [5] = assay: Antimalarial activity against pyrimethamine-resistant Plasmodium falciparum clinical isolate harboring S108N, N51I mutation in DHFR assessed as decrease in parasitaemia; assay type: functional, organism-based
Outline: (§1)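 P. falciparum grown in RPMI 1640 with 10% (v/v) human serum, 25 mM bicarbonate, 2 mM glutamine, 25 mM HEPES, 5 nM para-aminobenzoic acid and 23 nM folic acid. Parasites exposed to a concentration series. Read-out is [3H]hypoxanthine incorporation into nucleic acid. IC50 taken from non-linear regression of the dose–response curve.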

Plasmodium falciparum [6] = assay: Antimalarial activity against pyrimethamine-resistant Plasmodium falciparum V1/S harboring S108N, N51I, C59R, I164L mutation in DHFR assessed as decrease in parasitaemia; assay type: functional, organism-based; conditions: V1S
Plasmodium falciparum [7] = assay: Antimalarial activity against pyrimethamine-resistant Plasmodium falciparum clinical isolate harboring S108N, C59R mutation in DHFR assessed as decrease in parasitaemia; assay type: functional, organism-based; outline: as §1
Plasmodium falciparum [8] = assay: Antimalarial activity against pyrimethamine-resistant Plasmodium falciparum clinical isolate harboring S108N, N51I, C59R mutation in DHFR assessed as decrease in parasitaemia; assay type: functional, organism-based; outline: as §1
Plasmodium berghei [9] = assay: Antimalarial activity against Plasmodium berghei ANKA infected in NMRI mice (Mus musculus) assessed as mean survival time at 3 times 30 mg/kg, perorally; assay type: functional; conditions: route oral
Outline: (§2)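 Infection: 5 female NMRI mice (20–22 g) per group, inoculated intravenously with 0.2 ml of donor blood at 1 × 10^8 parasitized erythrocytes/ml. Oral administration in 0.5% carboxymethyl cellulose. Survival time recorded up to 30 days after infection and averaged per group.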

Plasmodium berghei [10] = assay: Antimalarial activity against Plasmodium berghei ANKA infected in perorally dosed NMRI mice (Mus musculus) assessed as reduction in parasitemia administered as single dose measured on day 3 postinfection; assay type: functional; conditions: for ED50 / ED90: po, 72 h
Plasmodium berghei [11] = assay: Antimalarial activity against Plasmodium berghei ANKA infected in NMRI mice (Mus musculus) assessed as reduction in parasitemia at 3 times 30 mg/kg, perorally measured on day 3 postinfection; assay type: functional; parameters: scale not given: the % may be the effect or the level left; conditions: route oral
Outline: (§3)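 P. berghei ANKA given intravenously to groups of 5 female NMRI mice (20–22 g): 0.2 ml of 1 × 10^8 parasitized erythrocytes/ml from a donor mouse. Oral dosing in 0.5% carboxymethyl cellulose. Parasitemia counted by microscopy. Activity is the control-minus-treated parasitemia difference, expressed as percent of untreated controls.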

Plasmodium berghei [12] = assay: Antimalarial activity against Plasmodium berghei ANKA infected in NMRI mice (Mus musculus) assessed as cure rate at 3 times 30 mg/kg, perorally measured […]; assay type: functional; conditions: route oral
Outline: (§4)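 Female NMRI mice (20–22 g), 5 per group, infected intravenously with 0.2 ml of 1 × 10^8 parasitized erythrocytes/ml from a fresh donor mouse. Compound suspended in 0.5% carboxymethyl cellulose and given orally. Survival followed to day 30 post-infection; an animal was scored cured if it survived to day 30 without parasites.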

Mus musculus [13] = assay: Toxicity in NMRI mice (Mus musculus) infected with Plasmodium berghei ANKA at 100 mg/kg, perorally administered as single dose measured up to 30 days postinfection; assay type: organism-based; parameters: dose 100 mg/kg, route oral; conditions: in vivo, po, 720 h
Mus musculus [14] = assay: Toxicity in NMRI mice (Mus musculus) infected with Plasmodium berghei ANKA at 3 times 30 mg/kg, perorally measured up to 30 days postinfection; assay type: organism-based; parameters: dose 30 mg/kg, route oral; conditions: in vivo, po, 720 h
Plasmodium berghei [15] = assay: Antimalarial activity against Plasmodium berghei ANKA infected in NMRI mice (Mus musculus) assessed as cure rate at 100 mg/kg, perorally administered as single dose measured on […]; assay type: functional; conditions: route oral; outline: as §4
Plasmodium berghei [16] = assay: Antimalarial activity against Plasmodium berghei ANKA infected in NMRI mice (Mus musculus) assessed as reduction in parasitemia at 100 mg/kg, perorally administered as single dose measured on day 3 postinfection; assay type: functional; parameters: scale not given: the % may be the effect or the level left; conditions: route oral; outline: as §3
Plasmodium berghei [17] = assay: Antimalarial activity against Plasmodium berghei ANKA infected in NMRI mice (Mus musculus) assessed as survival rate at 100 mg/kg, perorally administered as single dose; assay type: functional; conditions: route oral; outline: as §2

Row | Structure (SMILES) | Ki [1] | Ki [2] | Survival (Plasmodium berghei [9]) | ED50 (Plasmodium berghei [10]) | ED90 (Plasmodium berghei [10]) | Activity (Plasmodium berghei [11]) | Activity (Plasmodium berghei [12]) | Activity (Mus musculus [13]) | Activity (Mus musculus [14]) | Activity (Plasmodium berghei [15]) | Activity (Plasmodium berghei [16]) | Survival (Plasmodium berghei [17]) | also measured
1 | CC1(C)N=C(N)N=C(N)N1c1ccc(Cl)cc1 [CYCLOGUANIL] | 1.51 nM | 454 nM | – | – | – | – | – | – | – | – | – | – | –
2 | CC1(C)N=C(N)N=C(N)N1OCCCOc1cc(Cl)c(Cl)cc1Cl | 0.5 nM | 1.9 nM | – | – | – | – | – | – | – | – | – | – | Ratio Ki [3]: 15; Ki (Dihydrofolate reductase): 7.7 nM; Ratio Ki (Plasmodium falciparum [4]): 1.8
3 | CCc1nc(N)nc(N)c1-c1ccc(Cl)cc1 [PYRIMETHAMINE] | 0.59 nM | 385 nM | – | – | – | – | – | – | – | – | – | – | IC50 (Plasmodium falciparum [5]): 371 nM; IC50 (Plasmodium falciparum [6]): 3690 nM; IC50 (Plasmodium falciparum [7]): 371 nM; IC50 (Plasmodium falciparum [8]): 778 nM
4 | CCN(CC)CCCC(C)Nc1ccnc2cc(Cl)ccc12 (stereo unspecified) [CHLOROQUINE] | – | – | 22.1 days | 1.9 mg/kg | 4.2 mg/kg | 98.8% | 0% | 0% | 0% | 0% | 89% | 25.5 days | inhibition (Plasmodium berghei [10]): Dose dependent effect
5 | OC(c1cc(C(F)(F)F)nc2c(C(F)(F)F)cccc12)C1CCCCN1 (stereo unspecified) [MEFLOQUINE] | – | – | 14.3 days | – | – | 99.8% | 0% | 0% | 0% | 0% | 99.6% | – | –
6 | C[C@H]1[C@H](OC(=O)CCC(=O)O)O[C@@H]2O[C@@]3(C)CC[C@H]4[C@H](C)CC[C@@H]1[C@@]24OO3 [ARTESUNATE] | – | – | 12.2 days | 5.9 mg/kg | 20.5 mg/kg | 98.7% | 0% | 0% | 0% | 0% | 98% | 7 days | –
